From ChEMBL document CHEMBL5058577, “EUbOPEN Chemogenomics Library 2 (Multiplex)” (2022)

Test system: U2OS
Assay: Multiplex assay against U2OS
Format: toxicity, cell-based
Details: human
How it was run: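 Cells stained live at seeding with Hoechst33342, BioTracker Green Microtubule Cytoskeleton Dye, MitoTracker Red and Annexin V Alexa Fluor 680 were imaged on a CQ1 microscope at 37°C and 5% CO2 after compound addition. Their classification by CellPathfinder machine-learning gating ran from Hoechst high-intensity objects versus normal cells, to healthy, pyknosed or fragmented nuclei among normal cells, to mitotic or apoptotic among pyknosed cells. Tubulin, mitochondrial-mass and membrane-permeability phenotypes are per cents of healthy-nucleus cells.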

[1] = 12 h, 1 µM, compound concentration 1 uM, replicate 1
[2] = 12 h, 1 µM, compound concentration 1 uM, replicate 2
[3] = 12 h, 10 µM, compound concentration 10 uM, replicate 1
[4] = 12 h, 10 µM, compound concentration 10 uM, replicate 2
[5] = 24 h, 1 µM, compound concentration 1 uM, replicate 1
[6] = 24 h, 1 µM, compound concentration 1 uM, replicate 2
[7] = 24 h, 10 µM, compound concentration 10 uM, replicate 1
[8] = 24 h, 10 µM, compound concentration 10 uM, replicate 2
[9] = 48 h, 1 µM, compound concentration 1 uM, replicate 1
[10] = 48 h, 1 µM, compound concentration 1 uM, replicate 2
[11] = 48 h, 10 µM, compound concentration 10 uM, replicate 1
[12] = 48 h, 10 µM, compound concentration 10 uM, replicate 2

## O=C(NCCN1CCC(n2c(=O)[nH]c3cc(Cl)ccc32)CC1)c1ccc(F)cc1 [HALOPEMIDE]
[1]
  Population Apoptotic (%): 95%
  Population Fragmented Nuclei (%): 24%
  Population Healthy Nuclei (%): 65%
  Population Hoechst High Intensity Objects (%): 1%
  Population Membrane Permeable-Phenotype (%): 6%
  Population Mitochondria Different-Phenotype (%): 1%
  Population Mitotic Cells (%): 4%
  Population Normal (%): 98%
  Population Pyknosed Nuclei (%): 10%
  Population Tubulin-Different-Phenotype (%): 2%
  Total Cell Count: 209
[2]
  Population Apoptotic (%): 50%
  Population Fragmented Nuclei (%): 13%
  Population Healthy Nuclei (%): 79%
  Population Hoechst High Intensity Objects (%): 0%
  Population Membrane Permeable-Phenotype (%): 7%
  Population Mitochondria Different-Phenotype (%): 2%
  Population Mitotic Cells (%): 50%
  Population Normal (%): 100%
  Population Pyknosed Nuclei (%): 7%
  Population Tubulin-Different-Phenotype (%): 3%
  Total Cell Count: 105
[3]
  Population Apoptotic (%): 68%
  Population Fragmented Nuclei (%): 19%
  Population Healthy Nuclei (%): 65%
  Population Hoechst High Intensity Objects (%): 4%
  Population Membrane Permeable-Phenotype (%): 23%
  Population Mitochondria Different-Phenotype (%): 11%
  Population Mitotic Cells (%): 31%
  Population Normal (%): 95%
  Population Pyknosed Nuclei (%): 15%
  Population Tubulin-Different-Phenotype (%): 15%
  Total Cell Count: 244
[4]
  Population Apoptotic (%): 61%
  Population Fragmented Nuclei (%): 12%
  Population Healthy Nuclei (%): 78%
  Population Hoechst High Intensity Objects (%): 1%
  Population Membrane Permeable-Phenotype (%): 26%
  Population Mitochondria Different-Phenotype (%): 32%
  Population Mitotic Cells (%): 38%
  Population Normal (%): 98%
  Population Pyknosed Nuclei (%): 8%
  Population Tubulin-Different-Phenotype (%): 27%
  Total Cell Count: 152
[5]
  Population Apoptotic (%): 91%
  Population Fragmented Nuclei (%): 22%
  Population Healthy Nuclei (%): 68%
  Population Hoechst High Intensity Objects (%): 1%
  Population Membrane Permeable-Phenotype (%): 6%
  Population Mitochondria Different-Phenotype (%): 1%
  Population Mitotic Cells (%): 8%
  Population Normal (%): 98%
  Population Pyknosed Nuclei (%): 9%
  Population Tubulin-Different-Phenotype (%): 1%
  Total Cell Count: 241
[6]
  Population Apoptotic (%): 81%
  Population Fragmented Nuclei (%): 15%
  Population Healthy Nuclei (%): 72%
  Population Hoechst High Intensity Objects (%): 0%
  Population Membrane Permeable-Phenotype (%): 10%
  Population Mitochondria Different-Phenotype (%): 3%
  Population Mitotic Cells (%): 18%
  Population Normal (%): 99%
  Population Pyknosed Nuclei (%): 12%
  Population Tubulin-Different-Phenotype (%): 8%
  Total Cell Count: 132
[7]
  Population Apoptotic (%): 75%
  Population Fragmented Nuclei (%): 17%
  Population Healthy Nuclei (%): 64%
  Population Hoechst High Intensity Objects (%): 2%
  Population Membrane Permeable-Phenotype (%): 15%
  Population Mitochondria Different-Phenotype (%): 10%
  Population Mitotic Cells (%): 25%
  Population Normal (%): 97%
  Population Pyknosed Nuclei (%): 18%
  Population Tubulin-Different-Phenotype (%): 7%
  Total Cell Count: 271
[8]
  Population Apoptotic (%): 63%
  Population Fragmented Nuclei (%): 16%
  Population Healthy Nuclei (%): 71%
  Population Hoechst High Intensity Objects (%): 3%
  Population Membrane Permeable-Phenotype (%): 26%
  Population Mitochondria Different-Phenotype (%): 23%
  Population Mitotic Cells (%): 36%
  Population Normal (%): 96%
  Population Pyknosed Nuclei (%): 12%
  Population Tubulin-Different-Phenotype (%): 21%
  Total Cell Count: 159
[9]
  Population Apoptotic (%): 68%
  Population Fragmented Nuclei (%): 16%
  Population Healthy Nuclei (%): 75%
  Population Hoechst High Intensity Objects (%): 2%
  Population Membrane Permeable-Phenotype (%): 4%
  Population Mitochondria Different-Phenotype (%): 2%
  Population Mitotic Cells (%): 32%
  Population Normal (%): 97%
  Population Pyknosed Nuclei (%): 7%
  Population Tubulin-Different-Phenotype (%): 2%
  Total Cell Count: 337
[10]
  Population Apoptotic (%): 95%
  Population Fragmented Nuclei (%): 17%
  Population Healthy Nuclei (%): 69%
  Population Hoechst High Intensity Objects (%): 1%
  Population Membrane Permeable-Phenotype (%): 9%
  Population Mitochondria Different-Phenotype (%): 5%
  Population Mitotic Cells (%): 4%
  Population Normal (%): 98%
  Population Pyknosed Nuclei (%): 12%
  Population Tubulin-Different-Phenotype (%): 6%
  Total Cell Count: 187
[11]
  Population Apoptotic (%): 81%
  Population Fragmented Nuclei (%): 15%
  Population Healthy Nuclei (%): 69%
  Population Hoechst High Intensity Objects (%): 3%
  Population Membrane Permeable-Phenotype (%): 10%
  Population Mitochondria Different-Phenotype (%): 5%
  Population Mitotic Cells (%): 18%
  Population Normal (%): 96%
  Population Pyknosed Nuclei (%): 14%
  Population Tubulin-Different-Phenotype (%): 5%
  Total Cell Count: 382
[12]
  Population Apoptotic (%): 77%
  Population Fragmented Nuclei (%): 13%
  Population Healthy Nuclei (%): 67%
  Population Hoechst High Intensity Objects (%): 6%
  Population Membrane Permeable-Phenotype (%): 16%
  Population Mitochondria Different-Phenotype (%): 12%
  Population Mitotic Cells (%): 22%
  Population Normal (%): 93%
  Population Pyknosed Nuclei (%): 18%
  Population Tubulin-Different-Phenotype (%): 6%
  Total Cell Count: 197
